From PubChem BioAssay
Most compounds without a hit are left out; they make up all but 2.1% or so of the library.
aSyn 5UTR inh: 5' untranslated region of α-synuclein, MLPCN primary screen; alpha-synuclein 5'UTR reporter, inhibitor activity; inhibition, % (tested at 7.5 µM); 300,000 compounds, 0.82% hits; AID 1813; in the data active means inhibition above about 60%; inconclusive means no clear call, values can overlap the other calls;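 further: H4 neuroglioblastoma cells stably carrying SNCA 5'UTR luciferase fusion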
Shn3 inh set2: inhibitors of Schnurri-3 3'UTR reporter in osteoblasts; Clone20 osteoblast Shn3 3'UTR firefly luciferase, 24 h; inhibition, % at 12.5 µM; 360,000 compounds, 0.52% hits;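 active means mean inhibition of at least 75% with every replicate also reaching 75%; inconclusive means mean inhibition at least 75% but some replicate below; inactive means mean inhibition below 75%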
PAX8 reporter: inhibitors of PAX8 transcriptional activity in RMG-I cells; inhibition, % at 12.6 µM; 360,000 compounds, 1.2% hits; RMG-I TPO-luciferase reporter, SteadyGlo, 24 h;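 active means mean replicate inhibition at least 60% with every replicate also reaching 60%; inconclusive means only one of the two criteria is met; inactive means mean below 60% and not all replicates reaching 60%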;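 further: luciferase light reporting Pax8 driven TPO promoter activity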
FN deposition inh: fibronectin deposition inhibition; inhibition, % at 12.6 µM; AID 743247; 350,000 compounds, 0.086% hits; AH1F fibroblasts, Alexa488-fibronectin deposition fluorescence, overnight;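 active means mean inhibition across replicates of 30% or more, regardless of how many single replicates reach that level; inconclusive means mean under 30% yet at least half of replicates reach 30%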
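material = AH1F fibroblast monolayer depositing Alexa488-labelled fibronectin into matrix | amount = 10000 AH1F cells/well | buffer or medium = DMEM plus 2% serum, read in PBS | incubation = 1 h cell adhesion before compound, then overnight fibronectin incubation | detection = fluorescence at 485 nm excitation, 525 nm emission | evaluation = percent inhibition as loss of matrix-bound fibronectin fluorescence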
LMP1 NFkB inh: inhibitors of Epstein-Barr LMP1-induced NF-kappaB reporter; AID 504558; 350,000 compounds, 0.69% hits; LMP1-induced NF-kappaB luciferase reporter cells, luminescence; inhibition, % at 12.5 µM; in the data active means inhibition above about 41%; inconclusive means no clear call, values can overlap the other calls
EWS-Fli block: inhibitors of EWS/Fli oncoprotein transcriptional activity | inhibition, % at 12.6 µM | A673 NR0B1-luciferase reporter, viability-normalised | 350,000 compounds, 0.67% hits;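 active means mean inhibition of at least 50% after viability correction, with every replicate also passing that limit; inconclusive means mean reaches 50% but only one of two replicates passes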;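 further: firefly luciferase signal divided by Alamar Blue viability fluorescence both relative to DMSO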
A number is an active result; n = inactive; u = inconclusive; x = no result given; ! = not active in a repeat.

SMILES	aSyn 5UTR inh	Shn3 inh set2	PAX8 reporter	FN deposition inh	LMP1 NFkB inh	EWS-Fli block
C[C@H]1CN([C@@H](C)CO)C(=O)c2cc(-c3ccc(C#N)cc3)cnc2O[C@@H]1CN(C)C(=O)CN(C)C	x	x	x	n	x	n
CN(C)C(=O)C[C@H]1CC[C@H](NC(=O)C2CCOCC2)[C@@H](CO)O1	x	x	n	n	x	n
CC(C)NC[C@@H]1[C@@H](c2ccc(C3=CCCCC3)cc2)[C@H](CO)N1C(=O)NC(C)C	x	x	n	n	x	n
O=C(/C=C/C(Cl)(Cl)Cl)Nc1ccc(Cl)cc1	x	n	n	n	n	52.6
COc1cc2nc(NC(=O)c3ccco3)sc(=O)c2cc1OC	n	n	n	n	41.6	n
COc1cc2c(cc1OC)C(=O)N1[C@H]3c4cc(C)ccc4OC[C@@H]3[C@H](c3ccccc3)[C@]1(C)C(=O)N2	x	n	n	n	n	58
Nc1c(C(=O)NCc2ccccc2)sc2nc(N3CCOCC3)c3c(c12)CCCC3	64.6	n	x	x	n	x
COc1ccc(C2SCC(=O)N2CCc2ccc(OC)c(OC)c2)cc1 (stereo unspecified)	n	n	n	n	n	54
CC(=O)Nc1ccc2c(c1)C(=O)N(C)[C@H]1CC[C@H](CC(=O)NCc3ccccc3)O[C@@H]1CO2	x	x	n	n	x	n
C[C@@H]1CN([C@H](C)CO)C(=O)c2cc(NC(=O)Cc3ccccc3)ccc2O[C@@H](C)CCCCO[C@H]1CN(C)C(=O)C1CCCCC1	x	x	n	x	x	n
CC(=O)N1CCC(Nc2ccc(C)cc2)CC1	n	n	n	n	n	n
O=C(COc1ccc(C(=O)c2ccccc2)cc1)NCc1ccc(F)cc1	113	n	n	n	n	x
Cc1nn(Cc2noc(C(=O)NCC3CCCO3)n2)c(C)c1Br (stereo unspecified)	n	n	n	n	n	x
C[C@@H]1CCCCO[C@@H](CN(C)Cc2ccc(C(F)(F)F)cc2)[C@H](C)CN([C@H](C)CO)C(=O)c2cc(NC(=O)Nc3ccc(F)cc3)ccc2O1	x	x	69.0	n	x	n
C[C@H]1CN([C@@H](C)CO)C(=O)c2cc(NS(=O)(=O)c3cn(C)cn3)ccc2O[C@@H]1CN(C)C(=O)Nc1ccc(C(F)(F)F)cc1	x	x	x	n	x	n
CC[n+]1c(C)sc2c(C)cc(C)cc21	n	n	x	n	n	x
O=C(CCCC(=O)OCC(Cl)=C(Cl)Cl)Nc1ccc(F)cc1	n	n	103	n	n	n
CCOc1ccccc1C=NNC(=O)C(=O)NN=Cc1ccccc1OCC	x	n	n	n	n	n
COc1ccc(CN(C)C[C@H]2Oc3ccc(NS(=O)(=O)c4ccc(OC)cc4)cc3CC(=O)N([C@@H](C)CO)C[C@@H]2C)cc1	x	x	x	x	x	n
CCCc1ccc(C(=O)NNc2cc(Cl)ccc2Cl)cc1	n	90	n	n	n	n
COc1ccccc1OCCC(=O)OCC(=O)NCc1ccc(F)cc1	x	n	n	n	69	n
C=CCNC(=O)[C@H]1[C@@H]2C(=O)O[C@@H](c3ccccc3)[C@@H](c3ccccc3)N2[C@@H](c2ccc(OCCO)cc2)[C@]12C(=O)Nc1ccc(C#CCC(C(=O)OC)C(=O)OC)cc12	x	x	n	x	x	n
COc1ccc(-c2cccc(NC(=O)c3ccco3)c2)nn1	n	n	n	n	n	n
CC1CCCCN1S(=O)(=O)c1ccc(C(=O)N(CCCN(C)C)c2nc3ccc(Br)cc3s2)cc1 (stereo unspecified)	67	n	n	x	n	x
COc1ccc(N2CC(C(=O)N/N=C/c3ccc(C)cc3)CC2=O)cc1 (stereo unspecified)	n	n	n	n	n	60.4
SMILES	aSyn 5UTR inh	Shn3 inh set2	PAX8 reporter	FN deposition inh	LMP1 NFkB inh	EWS-Fli block
C[C@@H]1CN([C@H](C)CO)C(=O)c2ccccc2-c2ccccc2CO[C@H]1CN(C)S(=O)(=O)c1cn(C)cn1	x	x	n	n	x	n
O=C(Nc1ccc(Cl)cc1)c1ccco1	n	n	n	n	57.2	n
COc1ccccc1C1c2ccc3ccccc3c2Oc2ncn(CCCO)c(=N)c21 (stereo unspecified)	n	n	x	x	n	x
CCc1ccc(-c2nc(C(N)=O)c3[nH]c(=O)n(-c4ccccc4OC)c3n2)cc1	81.5	n	n	n	n	62.7
COc1ccc(NC(=O)C2(C)Cc3c(-c4ccc(NC(C)=O)cc4)ccnc3O2)cn1 (stereo unspecified)	x	n	n	n	x	n
C[C@H]1CN([C@@H](C)CO)C(=O)c2cc(-c3ccc(C(=O)N(C)C)cc3)cnc2O[C@H]1CN(C)C(=O)c1ccncc1	x	x	n	n	x	n
C=CC(=O)N1C/C(=C/c2ccc(F)cc2)C(=O)/C(=C\c2ccc(F)cc2)C1	x	91	100	n	89	87
O=C(Nc1cc(C(F)(F)F)ccc1N1CCOCC1)C1=NN(c2ccccc2)C(=O)CC1	n	n	80.4	n	n	x
O=C(O)c1cccc(Nc2nc(N3CCOCC3)nc(N3CCOCC3)n2)c1	n	n	x	n	n	x
C[C@H](CO)N1C[C@H](C)[C@H](CN(C)C(=O)CN2CCOCC2)Oc2ncc(-c3cncnc3)cc2C1=O	x	x	n	n	x	n
Cc1cc(C(=O)Nc2ccc3c(c2)C(=O)N(C)[C@H]2CC[C@@H](CC(=O)NCc4ccc(-c5ccccc5)cc4)O[C@H]2CO3)no1	x	x	91.4	n	x	n
Cc1noc(C)c1COc1ccc(CC(=O)NCc2ccccc2)cc1	71.9	n	n	n	n	n
N=c1ccn2c(n1)O[C@H]1[C@@H](CO)[C@H](O)O[C@H]12	x	n	n	n	n	n
C[C@H](CO)N1C[C@H](C)[C@H](CN(C)Cc2ccc(C(F)(F)F)cc2)Oc2ccc(NS(=O)(=O)c3cccs3)cc2CC1=O	x	x	n	x	x	n
C[C@@H]1CN([C@@H](C)CO)C(=O)c2cccc(NS(=O)(=O)c3ccc(Cl)cc3)c2O[C@@H]1CN(C)Cc1ccc(Cl)c(Cl)c1	x	x	n	x	x	n
COC(=O)c1ccc(NC(=O)c2nc(S(=O)(=O)Cc3cccc(C)c3)ncc2Cl)cc1	u	95	n	53	n	x
Cn1c(-c2ccccc2)cc2onc(-c3ccccc3)c2c1=O	x	n	n	n	n	80.7
CO[C@@H]1CN(C)C(=O)c2ccc(NS(=O)(=O)c3ccccc3)cc2OC[C@H](C)N(C(=O)NC(C)C)C[C@@H]1C	x	x	x	n	x	n
NC(=O)c1ncn2c(=O)n(CCCl)nnc12	x	x	81	n	x	n
COc1ccc(Nc2sc(C(=O)c3ccc(Cl)cc3)c(N)c2C(=O)Nc2ccccc2OC)cc1	n	n	n	x	n	x
O=C(NCCN1CCCC1)[C@@H]1[C@@H](CO)[C@@H]2Cn3c(cccc3=O)[C@@H]2N1Cc1ccccn1	x	x	x	n	x	n
C[C@@H]1CN([C@H](C)CO)C(=O)c2c(c3ccccc3n2C)-c2ccccc2CO[C@@H]1CN(C)Cc1cccc(C(=O)O)c1	x	x	n	n	x	n
C[C@H](CO)N1C[C@H](C)[C@H](CN(C)C(=O)Nc2ccc3c(c2)OCO3)Oc2c(NC(=O)Nc3ccccc3)cccc2C1=O	x	x	71.6	x	x	n
CC(C)NC(=O)Nc1ccc2c(c1)C(=O)N([C@H](C)CO)C[C@@H](C)[C@H](CN(C)Cc1ccncc1)O2	x	x	n	x	x	n
COc1ccccc1C(=O)N(CCC1CCCN1C)c1nc2ccccc2s1 (stereo unspecified)	n	n	n	n	n	61.4
COCc1cc(C)nc(SCC(=O)Nc2nc(C)cs2)c1C#N	u	n	n	n	n	62
